From ChEMBL document CHEMBL4390684, “The synthesis of 4,6-diaryl-2-pyridones and their bioactivation in CYP1 expressing breast cancer cells” (Bioorg Med Chem Lett, 2019) come the findings set out here.

For data set [1], the system named is MCF7. The experiment in a line: Antiproliferative activity against ER positive human MCF7 cells expressing low level of CYP assessed as reduction in cell viability measured after 96 hrs by MTT assay. Type of data set: functional, cell-based. The note with it: MCF7, 96 h. A digest of the protocol:
(§1)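 Antiproliferative IC50 values were determined in MCF-7, MDA-MB-468, TCDD-treated MCF-7 (high CYP1A1 expression) and non-tumour MCF-10A breast cells. Each value is the mean of two independent experiments run in quadruplicate.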

Data set [2] concerns MCF7. The experiment in a line: Antiproliferative activity against […]-induced ER positive human MCF7 cells expressing CYP1A1 assessed as reduction in cell viability after 96 hrs by MTT assay. It is filed as functional, cell-based. Conditions: MCF7, 96 h. The method, boiled down: as §1
(Tetrazolium dyes change colour on reduction, which living cells bring about.)

Data set [3] concerns MCF7. The data set is described as follows: Activation factor, ratio of antiproliferative IC50 of ER positive human MCF7 cells expressing low level of CYP to antiproliferative IC50 of […]-induced ER positive human MCF7 cells expressing CYP1A1. Type of data set: functional.
Data set [4] is described as follows: Selectivity index, ratio of IC50 for human MCF10A cells to IC50 for human MDA-MB-468 cells expressing CYP1A1 and CYP1B1. Type of data set: toxicity. Conditions: read-out: Ratio IC50.
The subject of data set [5] is MDA-MB-468. The experiment in a line: Antiproliferative activity against ER negative human MDA-MB-468 cells expressing CYP1A1 and CYP1B1 assessed as reduction in cell viability measured after 96 hrs by MTT assay. Type of data set: functional, cell-based. Conditions: MDA-MB-468, 96 h. The method, boiled down:
as §1

Data set [6] concerns MCF-10A. The experiment in a line: Cytotoxicity against human MCF10A cells assessed as reduction in cell viability after 96 hrs by MTT assay. Type of data set: cell-based. The method, boiled down:
as §1

For data set [7], the system named is MCF7. The data set is described as follows: Antiproliferative activity against ER positive human MCF7 cells expressing low level of CYP assessed as reduction in cell viability in presence of CYP 1 inhibitor alpha-naphthoflavone at 1 uM measured after 96 hrs by MTT assay. Type of data set: functional, cell-based. The note with it: MCF7, 96 h.
The subject of data set [8] is MCF7. The experiment in a line: Antiproliferative activity against […]-induced ER positive human MCF7 cells expressing CYP1A1 assessed as reduction in cell viability in presence of CYP 1 inhibitor alpha-naphthoflavone measured after 96 hrs by MTT assay. It is filed as functional, cell-based. The note with it: MCF7, 96 h.
Data set [9] has as its system MDA-MB-468. The data set is described as follows: Antiproliferative activity against ER negative human MDA-MB-468 cells expressing CYP1A1 and CYP1B1 assessed as reduction in cell viability in presence of CYP 1 inhibitor alpha-naphthoflavone at 1 uM measured after 96 hrs by MTT assay. It is filed as functional, cell-based. Conditions: MDA-MB-468, 96 h.
In data set [10] the test system is MCF-10A. The data set is described as follows: Antiproliferative activity against human MCF10A cells assessed as reduction in cell viability in presence of CYP 1 inhibitor alpha-naphthoflavone at 1 uM measured after 96 hrs by MTT assay.
For data set [11], the target named is T1, CYP1A1 (Homo sapiens, UniProt P04798).
T1 sequence (P04798 whole entry): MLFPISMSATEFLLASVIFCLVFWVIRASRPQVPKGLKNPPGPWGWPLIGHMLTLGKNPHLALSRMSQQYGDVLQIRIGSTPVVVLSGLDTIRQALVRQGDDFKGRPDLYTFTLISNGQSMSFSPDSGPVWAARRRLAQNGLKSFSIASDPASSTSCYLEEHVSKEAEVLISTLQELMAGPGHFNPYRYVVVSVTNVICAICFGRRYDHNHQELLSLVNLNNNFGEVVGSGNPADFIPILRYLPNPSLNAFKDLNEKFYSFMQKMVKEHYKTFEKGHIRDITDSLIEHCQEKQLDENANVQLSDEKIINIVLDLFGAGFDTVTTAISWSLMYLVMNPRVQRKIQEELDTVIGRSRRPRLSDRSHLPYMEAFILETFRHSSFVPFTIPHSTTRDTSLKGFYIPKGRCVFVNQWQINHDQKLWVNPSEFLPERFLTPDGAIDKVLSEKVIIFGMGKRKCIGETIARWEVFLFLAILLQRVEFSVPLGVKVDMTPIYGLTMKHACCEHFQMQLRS
The experiment in a line: Drug metabolism in supersomes expressing human CYP1A1 and coexpressing NADPH reductase assessed as CYP1A1-mediated drug metabolism by measuring compound half life at 10 uM in the presence of NADPH measured at 5 mins interval for 25 mins by reverse phase HPLC analysis. Type of data set: ADME. A digest of the protocol: (§2)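 Substrate was incubated with insect-cell Supersomes expressing human CYP1A1 or CYP1B1 plus NADPH reductase, at 20 pmol/mL CYP. Controls used non-CYP Supersomes, or omitted the compound, NADPH or active enzyme. Duplicate samples were taken every 5 min and quenched with ice-cold acetonitrile. After centrifugation, the supernatant was analysed by reverse-phase HPLC for parent depletion (half-life) and metabolite peaks.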

The target in data set [12] is T2, CYP1B1 (Homo sapiens, UniProt Q16678).
T2 sequence (Q16678 whole entry): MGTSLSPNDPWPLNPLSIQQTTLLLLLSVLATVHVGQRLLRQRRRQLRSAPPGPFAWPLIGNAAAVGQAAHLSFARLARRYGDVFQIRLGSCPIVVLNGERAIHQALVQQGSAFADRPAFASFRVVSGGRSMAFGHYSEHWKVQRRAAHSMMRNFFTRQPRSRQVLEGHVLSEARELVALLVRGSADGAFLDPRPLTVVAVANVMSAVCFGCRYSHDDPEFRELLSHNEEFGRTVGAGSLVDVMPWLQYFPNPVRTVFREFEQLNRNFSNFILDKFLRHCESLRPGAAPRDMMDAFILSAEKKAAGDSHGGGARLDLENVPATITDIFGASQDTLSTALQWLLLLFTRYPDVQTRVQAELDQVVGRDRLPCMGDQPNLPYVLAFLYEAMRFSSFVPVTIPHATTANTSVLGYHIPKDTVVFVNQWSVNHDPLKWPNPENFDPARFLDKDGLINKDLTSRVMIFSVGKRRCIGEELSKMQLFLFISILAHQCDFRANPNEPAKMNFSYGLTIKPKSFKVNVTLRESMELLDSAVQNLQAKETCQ
The data set is described as follows: Drug metabolism in supersomes expressing human CYP1B1 and coexpressing NADPH reductase assessed as CYP1B1-mediated drug metabolism by measuring compound half life at 10 uM in the presence of NADPH measured at 5 mins interval for 25 mins by reverse phase HPLC analysis. It is filed as ADME. The method, boiled down: as §2

The target of data set [13] is T3, Cytochrome P450 1A1 (Homo sapiens, UniProt P04798).
T3 sequence (P04798 whole entry): T1 sequence (P04798 whole entry)
The experiment in a line: Drug metabolism in supersomes expressing human CYP1A1 and coexpressing NADPH reductase assessed as CYP1A1-mediated 4-(3,4-Dihydroxyphenyl)-6-(2,4-dimethoxyphenyl)-1H-pyridin-2-one formation at 10 uM in the presence of NADPH measured at 5 mins interval for 25 mins by reverse phase HPLC method. Type of data set: ADME. Conditions: recombinant enzyme. The method, boiled down:
as §2

The target in data set [14] is T4, Cytochrome P450 1B1 (Homo sapiens, UniProt Q16678).
T4 sequence (Q16678 whole entry): T2 sequence (Q16678 whole entry)
The data set is described as follows: Drug metabolism in supersomes expressing human CYP1B1 and coexpressing NADPH reductase assessed as CYP1B1-mediated 4-(3,4-Dihydroxyphenyl)-6-(2,4-dimethoxyphenyl)-1H-pyridin-2-one formation at 10 uM in the presence of NADPH measured at 5 mins interval for 25 mins by reverse phase HPLC method. The note with it: recombinant enzyme. Type of data set: ADME. A digest of the protocol:
as §2

In data set [15] the target is T4, Cytochrome P450 1B1. The data set is described as follows: Drug metabolism in supersomes expressing human CYP1B1 and coexpressing NADPH reductase assessed as CYP1B1-mediated second metabolite retention time at 10 uM in the presence of NADPH measured at 5 mins interval for 25 mins by reverse phase HPLC method. It is filed as ADME. The note with it: recombinant enzyme. A digest of the protocol:
as §2

Molecules are shown by their SMILES.

As a reminder, the IC50 is the midpoint of a concentration-inhibition curve. Usually half-life stands for the time in which the quantity being followed falls by half. In the case of `COc1ccc(-c2cc(-c3ccc4c(c3)OCO4)cc(=O)[nH]2)c(OC)c1`, the 50% inhibitory concentration (IC50) in data set [1] is 9 µM; in [2], 1.8 µM; in [5], 0.04 µM; in data set [6], 40 µM; in data set [7] it was 12 µM; in data set [8], 9 µM. For the same molecule, the IC50 in data set [9] and in [10] was greater than 100 µM each time. In addition, in data set [3], the “Ratio IC50” value is 5. Further, in data set [4], the selectivity ratio is 1000. Besides, the values for the half-life at 10 µM in data set [11] and in [12] were 12.9 min and 30.1 min, respectively. The Drug metabolism entry in data set [13] and in data set [14] was “Metabolite_Detected” each time. Also, the Retention_time in [15] is listed as 9.22 min.
